ChEMBL document CHEMBL1145936, “Rational design of an indolebutanoic acid derivative as a novel aldose reductase inhibitor based on docking and 3D QSAR studies of phenethylamine derivatives” (J Med Chem, 2003)

Target: Aldo-keto reductase family 1 member B1 (Sus scrofa, UniProt P80276)
Assay: Inhibition of pig kidney aldose reductase (ALR2)
Outline: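 Enzyme prepared from pig kidney and assayed in vitro following a previously published method. Inhibition read spectrophotometrically at 340 nm; IC50 values reported. Tolrestat served as positive control.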

`O=C(O)CCC(=O)NCCc1ccc(F)cc1` and `O=C(O)CCCC(=O)NCCc1ccc(F)cc1` are within 1.5-fold of each other in IC50: 94 µM for the first, 76 µM for the second.

First: O=C(O)/C=C/C(=O)NCc1ccccc1
Second: O=C(O)/C=C/C(=O)NCCc1ccccc1
The IC50 of the first is 2.1-fold higher: 150 µM for the first, 73 µM for the second. The second is the more potent here.

`COc1ccc(CCNC(=O)CCC(=O)O)cc1` and `COc1ccc(CCNC(=O)CCCC(=O)O)cc1` are within 1.5-fold of each other in IC50: 170 µM for the first, 185 µM for the second.

`O=C(O)CCCC(=O)NCCc1ccc(Br)cc1` and `O=C(O)CCC(=O)NCCc1ccc(Br)cc1` are within 1.5-fold of each other in IC50: 110 µM for the first, 94 µM for the second.

Going from `CC(=O)NCCc1ccc(O)cc1` to `CCC(C)C(=O)NCCc1ccc(O)cc1` (stereo not drawn), the IC50 rises from 160 µM to 1800 µM (11-fold).

`CCCCCCCCCC(=O)NCCc1ccc(O)cc1` and `CCCCCCCCCCCC(=O)NCCc1ccc(O)cc1` are the same in IC50: 110 µM for the first, 110 µM for the second.

Going from `COc1ccc(CCNC(=O)c2ccccc2C(=O)O)cc1` to `O=C(O)c1ccccc1C(=O)NCCc1ccc(Br)cc1`, the IC50 falls from 177 µM to 81 µM (2.2-fold).

First: O=C(O)c1ccccc1C(=O)NCc1ccccc1
Second: O=C(O)c1ccccc1C(=O)NCCc1ccccc1
The IC50 of the first is 2-fold higher: 180 µM for the first, 88 µM for the second. The second is the more potent here.

`O=C(O)CCC(=O)NCc1ccccc1` and `O=C(O)CCCC(=O)NCc1ccccc1` are within 1.5-fold of each other in IC50: 141 µM for the first, 133 µM for the second.

Going from `O=C(NCCc1ccc(O)cc1)c1ccccc1` to `O=C(O)c1ccccc1C(=O)NCCc1ccc(O)cc1`, the IC50 rises from 160 µM to 340 µM (2.1-fold). The first is the more potent here.

`O=C(O)/C=C/C(=O)NCCc1ccc(F)cc1` and `O=C(O)/C=C/C(=O)NCCc1ccc(Br)cc1` are within 1.5-fold of each other in IC50: 75 µM for the first, 99 µM for the second.

`O=C(O)CCC(=O)NCCc1ccccc1` and `O=C(O)CCCC(=O)NCCc1ccccc1` are within 1.5-fold of each other in IC50: 78 µM for the first, 104 µM for the second.

First: O=C(O)/C=C/C(=O)n1ccc2ccccc21
Second: O=C(O)CCC(=O)n1ccc2ccccc21
The IC50 of the first is 1.5-fold higher: 37 µM for the first, 24 µM for the second.

Compared with `O=C(O)CCC(=O)Nc1ccccc1`, `O=C(O)CCCC(=O)Nc1ccccc1` is 2.3-fold higher in IC50: 192 µM for the first, 440 µM for the second. The first is the more potent here.

Going from `O=C(O)c1ccccc1C(=O)NCCc1ccc(Cl)cc1` to `O=C(O)c1ccccc1C(=O)NCCc1ccc(F)cc1`, the IC50 falls from 203 µM to 88 µM (2.3-fold). The second is the more potent here.

`COc1cc(C(=O)NCCc2ccc(O)cc2)cc(OC)c1OC` and `CCCCC(=O)NCCc1ccc(O)cc1` are within 1.5-fold of each other in IC50: 100 µM for the first, 130 µM for the second.

Compared with `O=C(O)c1ccccc1C(=O)N1CCc2ccccc21`, `O=C(O)c1ccccc1C(=O)n1ccc2ccccc21` is 3.2-fold lower in IC50: 95 µM for the first, 30 µM for the second.

Going from `O=C(O)CCC(=O)NCCc1ccc(O)cc1` to `O=C(O)CCC(=O)NCCc1ccc(Cl)cc1`, the IC50 falls from 390 µM to 99 µM (3.9-fold). The second is the more potent here.

`O=C(O)/C=C/C(=O)NCCc1ccc(Cl)cc1` and `O=C(O)/C=C/C(=O)NCCc1ccc(O)cc1` are within 1.5-fold of each other in IC50: 112 µM for the first, 80 µM for the second.

`O=C(O)CCCC(=O)NCCc1ccc(Cl)cc1` and `CCCCCCCC(=O)NCCc1ccc(O)cc1` are within 1.5-fold of each other in IC50: 154 µM for the first, 120 µM for the second.

`COc1ccc(CCNC(=O)/C=C/C(=O)O)cc1` and `O=C(O)/C=C/C(=O)Nc1ccccc1` are within 1.5-fold of each other in IC50: 155 µM for the first, 182 µM for the second.

Compared with `O=C(O)CCC(=O)n1ccc2c(O)cccc21`, `O=C(O)CCC(=O)N1CCc2ccccc21` is 14-fold higher in IC50: 7.4 µM for the first, 102 µM for the second. The first is the more potent here.

First: O=C(O)/C=C/C(=O)N1CCc2ccccc21
Second: O=C(O)c1ccccc1C(=O)Nc1ccccc1
The IC50 of the first is 5.7-fold lower: 40 µM for the first, 227 µM for the second. The first is the more potent here.

Going from `CCCCCCCCCCCCCCCC(=O)NCCc1ccc(O)cc1` to `COc1ccc2c(C(=S)N(C)CC(=O)O)cccc2c1C(F)(F)F` [TOLRESTAT], the IC50 falls from 150 µM to 16 µM (9.4-fold). The second is the more potent here.
